ChEMBL document CHEMBL1137675, “Convenient one-pot synthesis of novel 2-substituted benzimidazoles, tetrahydrobenzimidazoles and imidazoles and evaluation of their in vitro antibacterial and antifungal activities” (2009)
Converted amounts (≈) assume the structure as drawn.

Legend:
[1] = tested on: Penicillium sp.; test: Antifungal activity against Penicillium sp. at 28 degC after 72 hrs; format: functional; settings: for MIC: Penicillium sp., 72 h
In short: (§1)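 Filamentous fungi were kept on SDA at 28 °C. Spores from 7-day cultures were suspended in sterile normal saline to about 10⁵ cfu/ml, and about 0.1 ml was spread on SDA plates. Compounds were serially diluted two-fold in DMSO and impregnated on 8 mm discs, with a solvent control disc on each plate. Plates were held at 28 °C for 72 h or more, and inhibition zone diameter was read in mm.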

[2] = tested on: Bacillus subtilis; test: Antibacterial activity against Bacillus subtilis ATCC 6051 at 37 degC after 24 hrs by filter paper disk method; format: functional; settings: for MIC: Bacillus subtilis, ATCC 6051, 24 h
In short: (§2)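 Compounds were taken from a 1 mg/ml DMSO stock and serially diluted two-fold over a 300 to 18.75 range, then loaded onto sterile 8 mm paper discs. Bacteria were grown overnight in nutrient broth at 37 °C, pelleted, and resuspended in sterile NSS to 10⁵ cfu/ml. About 0.1 ml was spread on NA plates. Plates were incubated 24 h at 37 °C with a solvent control disc, and inhibition zone diameter was read in mm.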

[3] = tested on: Helminthosporium; test: Antifungal activity against Helminthosporium oryzae 2537 ICAR at 28 degC after 72 hrs; format: functional; settings: for MIC: Helminthosporium, 72 h; in short: as §1
[4] = tested on: Escherichia coli; test: Antibacterial activity against Escherichia coli K-12 at 37 degC after 24 hrs by filter paper disk method; format: functional; settings: for MIC: Escherichia coli, K-12, 24 h; in short: as §2
[5] = tested on: Candida albicans; test: Antifungal activity against Candida albicans IOA-109 at 37 degC after 18 to 48 hrs; format: functional; settings: for MIC: Candida albicans, IOA-109
[6] = tested on: Salmonella typhimurium; test: Antibacterial activity against Salmonella Typhimurium MTCC 98 at 37 degC after 24 hrs by filter paper disk method; format: functional, Salmonella enterica subsp. enterica serovar Typhimurium; settings: for MIC: Salmonella enterica, MTCC 98, 24 h; in short: as §2
[7] = tested on: Staphylococcus aureus; test: Antibacterial activity against Staphylococcus aureus MSSA 22 at 37 degC after 24 hrs by filter paper disk method; format: functional; settings: for MIC: Staphylococcus aureus, MSSA 22, 24 h; in short: as §2
[8] = tested on: Aspergillus niger; test: Antifungal activity against Aspergillus niger at 28 degC after 72 hrs; format: functional; settings: for MIC: Aspergillus niger, 72 h; in short: as §1
[9] = tested on: Trichoderma viride; test: Antifungal activity against Trichoderma viride at 28 degC after 72 hrs; format: functional; settings: for MIC: Trichoderma viride, 72 h; in short: as §1

Row | SMILES | diameter of the inhibition zone (DIZ) [1] [mm] | MIC [1] [µg/mL] | diameter of the inhibition zone (DIZ) [2] [mm] | MIC [2] [µg/mL] | diameter of the inhibition zone (DIZ) [3] [mm] | MIC [3] [µg/mL] | diameter of the inhibition zone (DIZ) [4] [mm] | MIC [4] [µg/mL] | diameter of the inhibition zone (DIZ) [5] [mm] | MIC [5] [µg/mL] | diameter of the inhibition zone (DIZ) [6] [mm] | MIC [6] [µg/mL] | diameter of the inhibition zone (DIZ) [7] [mm] | MIC [7] [µg/mL] | diameter of the inhibition zone (DIZ) [8] [mm] | MIC [8] [µg/mL] | diameter of the inhibition zone (DIZ) [9] [mm] | MIC [9] [µg/mL]
1 | CCCCCCCC/C=C/CCCCCCCc1nc2c([nH]1)CCCC2 | 17 | 75 (≈ 209 µM) | 19 | 75 (≈ 209 µM) | 12 | 150 (≈ 418 µM) | 17 | 150 (≈ 418 µM) | 18 | 75 (≈ 209 µM) | 10 | 75 (≈ 209 µM) | 16 | 75 (≈ 209 µM) | 13 | 37.5 (≈ 105 µM) | 6 | 37.5 (≈ 105 µM)
2 | C=CCCCCCCCCc1nc2cc([N+](=O)[O-])ccc2[nH]1 | 18 | 37.5 (≈ 124 µM) | 19 | 37.5 (≈ 124 µM) | 10 | 75 (≈ 249 µM) | 20 | 75 (≈ 249 µM) | 18 | 37.5 (≈ 124 µM) | 12 | 37.5 (≈ 124 µM) | 22 | 150 (≈ 498 µM) | 15 | 37.5 (≈ 124 µM) | 8 | 37.5 (≈ 124 µM)
3 | CCCCCC[C@@H](O)C/C=C\CCCCCCCc1nc2cc(Cl)ccc2[nH]1 | 19 | 37.5 (≈ 92.6 µM) | 19 | 75 (≈ 185 µM) | 14 | 75 (≈ 185 µM) | 18 | 75 (≈ 185 µM) | 18 | 37.5 (≈ 92.6 µM) | 17 | 37.5 (≈ 92.6 µM) | 21 | 37.5 (≈ 92.6 µM) | 14 | 37.5 (≈ 92.6 µM) | 9 | 37.5 (≈ 92.6 µM)
4 | CCCCC/C=C\CC[C@H](O)CCCCCCCc1nc2cc(Cl)ccc2[nH]1 | 19 | 37.5 (≈ 92.6 µM) | 20 | 75 (≈ 185 µM) | 14 | 75 (≈ 185 µM) | 19 | 37.5 (≈ 92.6 µM) | 18 | 37.5 (≈ 92.6 µM) | 17 | 37.5 (≈ 92.6 µM) | 21 | 37.5 (≈ 92.6 µM) | 14 | 37.5 (≈ 92.6 µM) | 8 | 37.5 (≈ 92.6 µM)
5 | CCCCC/C=C\CC[C@H](O)CCCCCCCc1nc2cc([N+](=O)[O-])ccc2[nH]1 | 19 | 37.5 (≈ 90.2 µM) | 22 | 37.5 (≈ 90.2 µM) | 14 | 75 (≈ 180 µM) | 18 | 37.5 (≈ 90.2 µM) | 19 | 37.5 (≈ 90.2 µM) | 13 | 37.5 (≈ 90.2 µM) | 19 | 37.5 (≈ 90.2 µM) | 14 | 37.5 (≈ 90.2 µM) | 9 | 37.5 (≈ 90.2 µM)
6 | C=CCCCCCCCCc1nc2c([nH]1)CCCC2 | 18 | 75 (≈ 288 µM) | 18 | 75 (≈ 288 µM) | 11 | 150 (≈ 576 µM) | 17 | 37.5 (≈ 144 µM) | 18 | 75 (≈ 288 µM) | 11 | 75 (≈ 288 µM) | 18 | 75 (≈ 288 µM) | 12 | 37.5 (≈ 144 µM) | 7 | 37.5 (≈ 144 µM)
7 | C=CCCCCCCCCc1ncc[nH]1 | 16 | 150 (≈ 727 µM) | 22 | 37.5 (≈ 182 µM) | 12 | 150 (≈ 727 µM) | 15 | 150 (≈ 727 µM) | 19 | 75 (≈ 363 µM) | 14 | 74 (≈ 359 µM) | 16 | 150 (≈ 727 µM) | 11 | 150 (≈ 727 µM) | 6 | 75 (≈ 363 µM)
8 | CCCCCC[C@@H](O)C/C=C\CCCCCCCc1nc2cc([N+](=O)[O-])ccc2[nH]1 | 19 | 37.5 (≈ 90.2 µM) | 21 | 37.5 (≈ 90.2 µM) | 15 | 75 (≈ 180 µM) | 16 | 37.5 (≈ 90.2 µM) | 19 | 37.5 (≈ 90.2 µM) | 12 | 37.5 (≈ 90.2 µM) | 19 | 37.5 (≈ 90.2 µM) | 16 | 37.5 (≈ 90.2 µM) | 9 | 37.5 (≈ 90.2 µM)
9 | C=CCCCCCCCCc1nc2ccccc2[nH]1 | 18 | 75 (≈ 293 µM) | 22 | 75 (≈ 293 µM) | 13 | 150 (≈ 585 µM) | 18 | 150 (≈ 585 µM) | 19 | 75 (≈ 293 µM) | 16 | 75 (≈ 293 µM) | 20 | 150 (≈ 585 µM) | 14 | 150 (≈ 585 µM) | 7 | 75 (≈ 293 µM)
10 | CCCCCC[C@@H](O)C/C=C\CCCCCCCc1ncc[nH]1 | 18 | 150 (≈ 468 µM) | 18 | 37.5 (≈ 117 µM) | 13 | 150 (≈ 468 µM) | 12 | 150 (≈ 468 µM) | 18 | 75 (≈ 234 µM) | 12 | 75 (≈ 234 µM) | 15 | 150 (≈ 468 µM) | 13 | 150 (≈ 468 µM) | 6 | 75 (≈ 234 µM)
